The values below come from ChEMBL document CHEMBL1137826, “A new class of acyclic 2-alkyl-1,1,2-triaryl (Z)-olefins as selective cyclooxygenase-2 inhibitors” (J Med Chem, 2004).

Experiment [1] addresses T1, Prostaglandin G/H synthase 1 (Ovis aries, UniProt P05979).
T1 sequence (P05979 whole entry): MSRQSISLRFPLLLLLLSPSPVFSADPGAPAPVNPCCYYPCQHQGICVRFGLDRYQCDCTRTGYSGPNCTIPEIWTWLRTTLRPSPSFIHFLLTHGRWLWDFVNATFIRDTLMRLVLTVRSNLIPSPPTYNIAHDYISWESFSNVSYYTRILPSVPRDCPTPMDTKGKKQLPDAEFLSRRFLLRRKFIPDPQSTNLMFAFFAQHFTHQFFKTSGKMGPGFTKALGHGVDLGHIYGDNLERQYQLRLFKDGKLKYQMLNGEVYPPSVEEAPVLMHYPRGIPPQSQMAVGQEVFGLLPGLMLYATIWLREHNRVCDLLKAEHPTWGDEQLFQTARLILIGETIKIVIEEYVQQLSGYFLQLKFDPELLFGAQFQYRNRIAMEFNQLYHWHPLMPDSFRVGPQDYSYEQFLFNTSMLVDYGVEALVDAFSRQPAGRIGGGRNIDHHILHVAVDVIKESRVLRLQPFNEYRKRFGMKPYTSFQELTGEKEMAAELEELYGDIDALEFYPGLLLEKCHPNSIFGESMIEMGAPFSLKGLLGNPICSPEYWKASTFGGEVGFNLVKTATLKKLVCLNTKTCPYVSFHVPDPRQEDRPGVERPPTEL
Nature of the experiment: In vitro inhibition of ovine prostaglandin G/H synthase 1.

The subject of experiment [2] is Rattus norvegicus. Nature of the experiment: Percent inhibition of 4% sodium chloride-induced abdominal constriction in rat after 30 min of 5 mg/kg oral dose of the compound. To be noted: Abdomen, 0.5 h. The class given is functional. The gist of the method:
(§1)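 Test compound given to rats orally at 5 mg/kg before 4% NaCl-induced writhing (abdominal constriction).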

Experiment [3] deals with T2, Prostaglandin G/H synthase 2 (Rattus norvegicus) (UniProt P35355).
T2 sequence (whole entry): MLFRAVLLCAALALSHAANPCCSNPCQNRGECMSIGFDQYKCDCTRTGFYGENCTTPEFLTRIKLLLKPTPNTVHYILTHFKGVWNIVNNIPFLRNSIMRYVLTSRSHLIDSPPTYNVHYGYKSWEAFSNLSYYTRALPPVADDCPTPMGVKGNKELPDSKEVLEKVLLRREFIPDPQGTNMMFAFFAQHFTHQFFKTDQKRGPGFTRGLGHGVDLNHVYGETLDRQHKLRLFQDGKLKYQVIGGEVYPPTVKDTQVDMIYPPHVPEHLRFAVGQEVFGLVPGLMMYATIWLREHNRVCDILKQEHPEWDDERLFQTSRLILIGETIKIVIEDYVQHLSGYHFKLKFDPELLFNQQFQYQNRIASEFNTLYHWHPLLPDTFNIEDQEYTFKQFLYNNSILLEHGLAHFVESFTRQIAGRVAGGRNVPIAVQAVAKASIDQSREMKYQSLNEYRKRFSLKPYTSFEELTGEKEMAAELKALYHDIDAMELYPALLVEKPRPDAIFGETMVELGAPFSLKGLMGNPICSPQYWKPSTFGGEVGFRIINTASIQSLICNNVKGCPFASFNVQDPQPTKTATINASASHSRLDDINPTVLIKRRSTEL

Experiment [4] relates to Rattus norvegicus. Nature of the experiment: Percent inhibition of 4% sodium chloride-induced abdominal constriction in rat after 60 min of 5 mg/kg oral dose of the compound. The settings on record: Abdomen, 1 h. It counts as functional. The gist of the method: as §1
For experiment [5], the species on record is Rattus norvegicus. Nature of the experiment: animal or person. To be noted: Abdomen, po, 0.5 h, read-out: Inhibition.

On to `CCCCCCCC/C(=C(\c1ccccc1)c1ccc(S(C)(=O)=O)cc1)c1ccccc1`, for which the IC50 (as a rule, the concentration needed to halve the response being measured) in experiment [1] was greater than 100 µM.
Turning to `CC/C(=C(\c1ccccc1)c1ccc(S(C)(=O)=O)cc1)c1ccccc1`, the inhibition in vivo at 5 mg/kg in experiment [2] was 38.8%; in experiment [4], 50%. In experiment [1], this compound gave an IC50 greater than 100 µM. This compound displayed an ID50 in experiment [3] of 1.9 mg/kg.
For the compound `Cc1ccc(-c2cc(C(F)(F)F)nn2-c2ccc(S(N)(=O)=O)cc2)cc1` [CELECOXIB], in experiment [5], the inhibition in vivo at 50 mg/kg turned out to be 69.3%.
Consider `CC/C(=C(\c1ccccc1)c1ccc(S(C)(=O)=O)cc1)c1ccc(OC(C)=O)cc1`, for which the inhibition in vivo at 5 mg/kg in experiment [2] came to 60%; in experiment [4], 57.5%. In experiment [1], this compound registered a half-inhibitory concentration (IC50) of 0.25 µM. For the same compound, the ID50 in experiment [3] amounted to 1.3 mg/kg.
`CCCCCC/C(=C(\c1ccccc1)c1ccc(S(C)(=O)=O)cc1)c1ccccc1`: the inhibition in vivo at 5 mg/kg stood at 33.3% in experiment [2] and 35.4% in experiment [4]. The compound also came in with an IC50 in experiment [1] greater than 100 µM. This compound also returned an ID50 in experiment [3] of 1.1 mg/kg.
In experiment [1], `CCC/C(=C(\c1ccccc1)c1ccc(S(C)(=O)=O)cc1)c1ccccc1` displayed an IC50 greater than 100 µM.
Still for that read-out and setting: in the case of `CCCC/C(=C(\c1ccccc1)c1ccc(S(C)(=O)=O)cc1)c1ccc(OC(C)=O)cc1` it was greater than 100 µM; in that of `CCCC/C(=C(\c1ccccc1)c1ccc(S(C)(=O)=O)cc1)c1ccccc1`, 30 µM.
